This note sets out measurements from PMC8158801 (ACS Omega, 2021).

The test system of assay [1] is mouse myelogenous leukemia (M-NFS-60) cell line. The experiment in a line: Cytotoxic activity, MTT cell viability assay, M-NFS-60. Type of assay: cell-based. As to conditions: n = 3, reference standard. The arrangement: unit not given beside the values. An outline of the steps: (§1)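 The defatted alcoholic root extract was tested at 4–500 μg/mL, with cisplatin as the reference standard, in an MTT cell-viability assay. Viability is expressed as % of untreated control. IC50 was derived by linear regression. Each point was run in triplicate and reported as mean ± SD.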
On the technique in general: Formazan colour is commonly taken as a measure of viable cells.

Assay [2] deals with Human hepatocellular carcinoma (HepG2) cell line. The experiment in a line: Cytotoxic activity, MTT cell viability assay, HepG2. Type of assay: cell-based. On the set-up: unit not given beside the values. As to conditions: n = 3, reference standard. Put shortly: as §1

In the case of `N.N.[Cl][Pt][Cl]` [cisplatin], the “IC50 against M-NFS-60 cell line (unit not given)” value in assay [1] was found to be 8.37 ± 0.25. In addition, in assay [2], the “IC50 against HepG2 cell line (unit not given)” value was 3.25 ± 1.4.
